Bioassay records (PubChem BioAssay)
OX1R antag-1: OX1R (HCRTR1) antagonists, primary screen, fluorescence, CHO/OX1R cells, Fluo-8 calcium, orexin A | Orexin/Hypocretin receptor type 1 (Homo sapiens), O43613 | Fluo-8 calcium fluorescence | inhibition, % at 5 µM | 0.43% of 330,000 active | AID 434989, 2010;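 active = inhibition above its plate's threshold, mean inhibition of all tested compounds on the plate plus 3 SD, cut at about 37% in these data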;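 also: 0% = orexin A challenge wells and 100% = SB-334867-A antagonist wells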
Target sequence (O43613 whole entry, looked up): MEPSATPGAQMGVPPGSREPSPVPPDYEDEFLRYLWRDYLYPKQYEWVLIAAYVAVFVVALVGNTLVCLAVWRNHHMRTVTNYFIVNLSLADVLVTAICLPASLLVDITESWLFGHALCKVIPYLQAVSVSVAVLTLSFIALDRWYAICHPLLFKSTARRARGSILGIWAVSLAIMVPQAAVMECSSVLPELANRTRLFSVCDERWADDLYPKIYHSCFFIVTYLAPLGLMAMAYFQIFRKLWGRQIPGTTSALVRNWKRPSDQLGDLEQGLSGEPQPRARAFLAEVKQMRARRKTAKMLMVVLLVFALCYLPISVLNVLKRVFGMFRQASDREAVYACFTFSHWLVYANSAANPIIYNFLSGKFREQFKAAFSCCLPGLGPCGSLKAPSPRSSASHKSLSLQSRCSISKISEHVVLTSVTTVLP
TAAR1 antagonist: human TAAR1 antagonists, primary screen, Fluo-8 calcium fluorescence, CHO RD-HGA16 cells | Trace amine-associated receptor 1 (Homo sapiens), Q96RJ0 | antagonist | inhibition, % at 3 µM | 1.5% of 360,000 active;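 active = inhibition above a per-plate cutoff, the mean inhibition of test compounds on that plate plus 3 SD, cut at about 49% in these data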;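 also: 0% = DMSO plus EC80 beta-PEA response and 100% = DMSO alone without agonist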
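test system = CHO RD-HGA16 cells bearing hTAAR1 | replication = singlicate | controls = DMSO-only wells and EC80 β-PEA-stimulated wells | reagent = EC80 β-phenethylamine stimulus | read-out basis = percent inhibition of PEA-evoked calcium signal, max/basal emission ratio | schedule = seeding 17-24 h prior, 75-min 37 °C, 30-min RT dye loading | signal = kinetic Fluo-8 calcium fluorescence measurement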
TAAR1 ag: human TAAR1 agonists, primary screen, Fluo-8 calcium fluorescence, CHO RD-HGA16 cells; AID 624467, 2012; Trace amine-associated receptor 1 (Homo sapiens), Q96RJ0; vehicle wells 0%, saturating PEA agonist 100%; 0.99% of 360,000 active; activation, % at 3 µM;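 active = activation above the mean activation of all test compounds in the run plus 3 SD, cut at about 38% in these data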
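System: CHO-derived RD-HGA16 cells with stable Gα16 and human TAAR1. Times: 17-24 h plating, Fluo-8 75 min 37 °C, 30 min RT. Measured by: calcium-sensitive Fluo-8 signal, excitation 470-495, emission 515-575 nm. Read-out basis: % activation relative to PEA EC100 response. Control set: DMSO and PEA EC100. Repeats: no replicates (n 1).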
CHO parental Ca: ATP-evoked calcium signal inhibitors, parental CHO, primary screen, counter-screen for OX1R antagonist project, cell-based, fluorescence, Fluo-8 calcium dye; inhibition, % at 5.6 µM; 0.63% of 330,000 active; parental CHO-K1, ATP-induced calcium, Fluo-8 fluorescence;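 active = inhibition above that plate's mean sample inhibition plus 3 SD, cut at about 26% in these data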;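 also: 0% = ATP-challenged DMSO wells and 100% = DMSO wells without ATP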
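test system = CHO parental line | reagent = ATP stimulus | measured by = intracellular calcium via Fluo-8 no-wash fluorescent dye | control set = ATP and no-ATP DMSO wells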
NTR1 agonist: agonists of human NTR1, primary screen, imaging, U2OS cells, beta-arrestin-GFP, high content | Neurotensin receptor type 1 (Homo sapiens), P30989 | NTR1-U2OS beta-arrestin-GFP spot imaging, agonist mode | activation, % at 20 µM | AID 493036, 2011 | 0.17% of 330,000 active;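 active = activation at or above 40% of the spot to cytoplasm intensity ratio, with at least 20 cells analyzed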;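 also: 0% = DMSO without peptide and 100% = 100 nM NTR1 peptide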
OX1R antag-2: antagonists of human orexin 1 receptor (OX1R); OX1R-expressing cells, FRET antagonist read-out; inhibition, % at 6.6 µM; 1.8% of 330,000 active; in the data active = inhibition mostly above about 38%, no sharp cut-off; inactive = mostly below about 40%;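 also: 0% = agonist challenge alone and 100% = reference antagonist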
Starred values were filed as active, the others as inactive. Only some compounds are listed: those with a hit (about 4% of all), similar ones and a draw of the others.

What do the screens show for `COc1ccc(/C=C2/C(=O)N(c3c(F)c(F)c(F)c(F)c3F)N=C2C)cc1`?
OX1R antag-1: -2; TAAR1 antagonist: 27; TAAR1 ag: 42*; CHO parental Ca: 5; NTR1 agonist: 1; OX1R antag-2: 13

What do the screens show for `COC(=O)[C@]12C[C@H](CC(=O)NCc3ccc(OC)c(OC)c3)C(=O)N(Cc3ccc4c(c3)OCO4)C1=C[C@H](COCc1ccccc1)O[C@@H]2C`?
TAAR1 antagonist: -9; TAAR1 ag: 0

What do the screens show for `Cc1cccc(C(=O)NC2CCN(S(=O)(=O)c3ccc(F)cc3)CC2)c1`?
OX1R antag-1: 16; TAAR1 antagonist: -4; TAAR1 ag: 0; CHO parental Ca: 41*; NTR1 agonist: 1; OX1R antag-2: 10

What do the screens show for `C=CCn1c(-c2ccc(S(=O)(=O)N3CCOCC3)cc2)csc1=Nc1ccccc1`?
OX1R antag-1: 4; TAAR1 antagonist: 20; TAAR1 ag: 8; CHO parental Ca: 39*; NTR1 agonist: 1; OX1R antag-2: 19

How did O=C(O)c1cccc(-n2sc3ccccc3c2=O)c1 do in these assays?
OX1R antag-1: -14; TAAR1 antagonist: -10; TAAR1 ag: 15; CHO parental Ca: -6; NTR1 agonist: 2; OX1R antag-2: -7

What do the screens show for `O=C(Nc1ccc(-c2nc3ccccc3o2)c(O)c1)c1cc(-n2cnnc2)ccc1Cl`?
OX1R antag-1: 11; TAAR1 antagonist: 29; TAAR1 ag: 10; CHO parental Ca: 32*; NTR1 agonist: 2; OX1R antag-2: 17

What do the screens show for `O=C(Nc1cccc(Cl)c1)c1nc[nH]c1C(=O)NCCCCNC(=O)c1[nH]cnc1C(=O)Nc1cccc(Cl)c1`?
OX1R antag-1: -14; TAAR1 antagonist: 18; TAAR1 ag: 2; CHO parental Ca: -7; NTR1 agonist: 2; OX1R antag-2: 3

How did COc1ccc(Cc2nnc(NC(=O)C3CCN(C(=O)c4ccco4)CC3)s2)cc1 do in these assays?
OX1R antag-1: -36; TAAR1 antagonist: -2; TAAR1 ag: 2; CHO parental Ca: -19; NTR1 agonist: -1; OX1R antag-2: 16

What do the screens show for `CCn1nc(C(C)C)cc1C(=O)N1CCCC(CO)(Cc2ccc(F)cc2F)C1` (stereo not drawn)?
OX1R antag-1: 3; TAAR1 antagonist: -8; TAAR1 ag: 5; CHO parental Ca: -21; NTR1 agonist: 0; OX1R antag-2: 44*

Results for Cc1nc(SCC(=O)c2cccs2)c2oc3ccccc3c2n1 ?
OX1R antag-1: 0; TAAR1 antagonist: 24; TAAR1 ag: 17; CHO parental Ca: -13; NTR1 agonist: 13; OX1R antag-2: 73*

How did Cc1[nH]nc2c1C(c1cccc(C(F)(F)F)c1)NC2=O (stereo not drawn) do in these assays?
TAAR1 antagonist: 0; TAAR1 ag: 1

Results for CC1(C(=O)NCCc2c[nH]c3ccccc23)CCN1Cc1csc2ccccc12 (stereo not drawn) ?
TAAR1 antagonist: -9; TAAR1 ag: 0

What do the screens show for `OCc1nc2ccccc2n1Cc1ccc(Cl)cc1`?
OX1R antag-1: 7; TAAR1 antagonist: -13; TAAR1 ag: 3; CHO parental Ca: -1; NTR1 agonist: 1; OX1R antag-2: 3

Results for Cc1cccc(NC(=O)NCc2cccnc2)c1C ?
OX1R antag-1: -10; TAAR1 antagonist: -11; TAAR1 ag: 0; CHO parental Ca: -9; NTR1 agonist: -1; OX1R antag-2: 29

What do the screens show for `CCOc1cc(NC(=O)c2ccccc2OC)c(OCC)cc1NC(=O)c1ccccc1`?
OX1R antag-1: -23; TAAR1 antagonist: 3; TAAR1 ag: 0; CHO parental Ca: -9; NTR1 agonist: 0; OX1R antag-2: 7

How did C=C(C(=O)c1ccccc1)C(C(=C)C(=O)c1ccccc1)c1ccc(OC)cc1 do in these assays?
OX1R antag-1: -16; TAAR1 antagonist: -45; TAAR1 ag: 0; CHO parental Ca: -5; NTR1 agonist: 15; OX1R antag-2: 2

Results for Cc1ccnc(SCC(=O)NC2CCCCCC2)n1 ?
OX1R antag-1: -4; TAAR1 antagonist: -5; TAAR1 ag: 0; CHO parental Ca: -13; NTR1 agonist: -2; OX1R antag-2: 19

Results for Cc1cc2ccccc2n2c(SCC(=O)N3CCc4ccccc4C3)nnc12 ?
OX1R antag-1: 26; TAAR1 antagonist: 8; TAAR1 ag: 9; CHO parental Ca: -26; NTR1 agonist: 5; OX1R antag-2: 73*

Results for CCCn1c(=NC(=O)c2ccco2)c(C(=O)OCC)cc2c(=O)n3ccccc3nc21 ?
OX1R antag-1: -30; TAAR1 antagonist: -14; TAAR1 ag: 12; CHO parental Ca: -14; NTR1 agonist: 5; OX1R antag-2: 32*

What do the screens show for `O=C(COC(=O)c1cc(=O)[nH]c2ccc(Br)cc12)c1ccccc1`?
OX1R antag-1: -38; TAAR1 antagonist: 26; TAAR1 ag: 41*; CHO parental Ca: -21; NTR1 agonist: -1; OX1R antag-2: 18

How did O=C(c1ccc(NS(=O)(=O)c2ccc3[nH]c(=O)[nH]c3c2)cc1)N1CCCC(C(F)(F)F)C1 (stereo not drawn) do in these assays?
OX1R antag-1: -2; TAAR1 antagonist: -24; TAAR1 ag: 8; CHO parental Ca: 5; NTR1 agonist: 1; OX1R antag-2: 2

Results for CN1C(=O)c2ccc(C(=O)Nc3nccs3)cc2C1=O ?
OX1R antag-1: -19; TAAR1 antagonist: 8; TAAR1 ag: 1; CHO parental Ca: -10; NTR1 agonist: -1; OX1R antag-2: 73*

Results for O=C(COC(=O)c1ccccc1Cc1ccccc1)Nc1ccc(SC(F)F)cc1 ?
OX1R antag-1: 6; TAAR1 antagonist: 28; TAAR1 ag: 3; CHO parental Ca: 42*; OX1R antag-2: 26

Results for CCOc1ccc(S(=O)(=O)NCCC(=O)N2CC(C)OC(C)C2)cc1 (stereo not drawn) ?
OX1R antag-1: -6; TAAR1 antagonist: 5; TAAR1 ag: 0; CHO parental Ca: -9; NTR1 agonist: -1; OX1R antag-2: 11
